Measurements collected from several papers.
Compare with care: the assays were run in different laboratories.
EGFR: Epidermal growth factor receptor (EGFR, Homo sapiens, UniProt P00533)
EGFR G719C: Epidermal growth factor receptor (EGFR, Homo sapiens, UniProt P00533, G719C)

With N#CC1(c2ccccn2)CCN(Cc2cc(C(=O)O)c(=O)n3ccccc23)CC1 the remaining binding was 83% (EGFR; cell-free assay; competition with immobilised ligand; 1 µM).
c1ccc(C(NCCNC(c2ccccc2)c2ccccc2)c2ccccc2)cc1 gave an inhibition of -8% (EGFR; enzyme activity; inhibitor; 10 µM).
Nc1ncc(-c2nc(N3CCOCC3)nc(N3CCOCC3)n2)c(C(F)F)n1 has a remaining binding of 56% (EGFR G719C; cell-free assay; competition with immobilised ligand; 10 µM).
With CC(C)(C)c1cc(C=C(C#N)C#N)cc(Br)c1O the remaining activity was 106% (EGFR; enzyme activity; inhibitor; 0.5 µM).
The inhibition of Cn1cc(-c2cc(F)cc(N3CCn4c(cc5c4CCCC5)C3=O)c2CO)cc(Nc2ccc(N3CCN(C4COC4)CC3)cn2)c1=O is reported as 7% (EGFR; enzyme activity; inhibitor; 0.1 µM).
CCn1cnc2c(Nc3cccc(Cl)c3)nc(N[C@H]3CCCC[C@H]3N)nc21 has a remaining signal of 98.1% (EGFR; cell-free assay; 0.5 µM).
With C#Cc1n[nH]c2c(-c3cn([C@@H](C)c4ccccc4)c(=O)[nH]c3=O)cc(F)cc12 the inhibition was 0.9% (EGFR; enzyme activity; inhibitor; 0.1 µM).
Cn1cncc1[C@](O)(COc1ccc(C#N)cc1-c1ccc(OC(F)(F)F)cc1)c1ccc(C#N)cc1 has a remaining binding of 76% (Epidermal growth factor receptor (EGFR, Homo sapiens, UniProt P00533, del747-752/P753S); cell-free assay; competition with immobilised ligand; 1 µM).
With Cc1nn(C)cc1-c1nc2c(N3CCN(Cc4ccc(Cl)cc4)CC3)c(Cl)cnc2[nH]1 the remaining binding was 86% (EGFR G719C; binding; competition with immobilised ligand; 1 µM).
With C#Cc1n[nH]c2c(-c3cn([C@@H](C)c4ccccn4)c(=O)[nH]c3=O)cc(F)cc12 the inhibition was -3.6% (Epidermal growth factor receptor (EGFR, Homo sapiens, UniProt P00533, L858R/T790M); enzyme activity; inhibitor; 0.1 µM).
